The nature of assay [1]: Cytotoxicity against human HT-29 cells assessed as growth inhibition after 48 hrs by MTT assay. The following applies: HT-29, 48 h. It is filed as functional, cell-based. The procedure, abridged:
(§1)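 Cells were kept in DMEM with 10% FBS and seeded at 5000 cells/well, then attached for 24 h at 37 °C. Compounds came from 20 mM DMSO stocks, serially diluted in medium, with 0.1% DMSO as vehicle control. After 48 h at 37 °C, MTT (5 mg/mL) was added for 4 h, formazan dissolved in DMSO and A570 read. IC50 was fitted from % inhibition versus control, mean of three independent experiments.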

Assay [2] in a line: Cytotoxicity against human HepG2 cells assessed as growth inhibition after 48 hrs by MTT assay. Format: functional, cell-based. To be noted: HepG2, 48 h. The procedure, abridged: as §1
A short description of assay [3]: Cytotoxicity against human PC3 cells assessed as growth inhibition after 48 hrs by MTT assay. The following applies: PC-3, 48 h. Format: functional, cell-based. The procedure, abridged: as §1
A short description of assay [4]: Cytotoxicity against human HCT116 cells assessed as growth inhibition after 48 hrs by MTT assay. To be noted: HCT-116, 48 h. It is filed as functional, cell-based. The method, boiled down:
as §1

For assay [5], the species on record is Sus scrofa. In words: Inhibition of porcine brain tubulin polymerization at 10 uM in presence of GTP by spectrophotometric method relative to control. The procedure, abridged:
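Tubulin was purified from pig brain microtubule protein by three temperature-driven assembly/disassembly cycles, then phosphocellulose chromatography. Polymerization ran in PEM buffer (100 mM PIPES, 1 mM MgCl2, 1 mM EGTA) with 1 mM GTP and 5% glycerol at 37 °C, followed by light scattering at 340 nm. Percent inhibition came from plateau absorbance, with a DMSO negative control and a CA-4 reference run the same day.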

The nature of assay [6]: Cell cycle arrest in human PC3 cells assessed as subG1 phase accumulation at 3 uM after 12 hrs by propidium iodide staining based flow cytometry (reference value: 0.29%). Format: functional. The following applies: PC-3. The method, boiled down: (§2)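 PC-3 cells were grown overnight in dishes to about 70% confluence, then exposed to three compound concentrations. Cells were trypsinized, washed in PBS, fixed overnight in 75% ice-cold ethanol, RNase-treated at 37 °C for 30 min, and stained with propidium iodide. Phase percentages (sub-G1, G0/G1, S, G2/M) were read by flow cytometry against untreated cells.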

A short description of assay [7]: Cell cycle arrest in human PC3 cells assessed as subG1 phase accumulation at 6 uM after 12 hrs by propidium iodide staining based flow cytometry (reference value: 0.29%). To be noted: PC-3. Format: functional. The method, boiled down: as §2
A short description of assay [8]: Cell cycle arrest in human PC3 cells assessed as subG1 phase accumulation at 12 uM after 12 hrs by propidium iodide staining based flow cytometry (reference value: 0.29%). Format: functional. To be noted: PC-3. The method, boiled down:
as §2

Assay [9] is described as follows: Cell cycle arrest in human PC3 cells assessed as G0/G1 phase accumulation at 3 uM after 12 hrs by propidium iodide staining based flow cytometry (reference value: 51.58%). It is filed as functional. To be noted: PC-3. The procedure, abridged:
as §2

Assay [10] is described as follows: Cell cycle arrest in human PC3 cells assessed as G0/G1 phase accumulation at 6 uM after 12 hrs by propidium iodide staining based flow cytometry (reference value: 51.58%). Format: functional. To be noted: PC-3. The method, boiled down:
as §2

Assay [11] is described as follows: Cell cycle arrest in human PC3 cells assessed as G0/G1 phase accumulation at 12 uM after 12 hrs by propidium iodide staining based flow cytometry (reference value: 51.58%). It is filed as functional. To be noted: PC-3. The method, boiled down:
as §2

A short description of assay [12]: Cell cycle arrest in human PC3 cells assessed as S phase accumulation at 3 uM after 12 hrs by propidium iodide staining based flow cytometry (reference value: 31.7%). Format: functional. The following applies: PC-3. The procedure, abridged:
as §2

Assay [13] is described as follows: Cell cycle arrest in human PC3 cells assessed as S phase accumulation at 6 uM after 12 hrs by propidium iodide staining based flow cytometry (reference value: 31.7%). The following applies: PC-3. It is filed as functional. The method, boiled down:
as §2

Assay [14] can be described thus: Cell cycle arrest in human PC3 cells assessed as S phase accumulation at 12 uM after 12 hrs by propidium iodide staining based flow cytometry (reference value: 31.7%). It is filed as functional. The following applies: PC-3. The procedure, abridged: as §2
The nature of assay [15]: Cell cycle arrest in human PC3 cells assessed as G2/M phase accumulation at 3 uM after 12 hrs by propidium iodide staining based flow cytometry (reference value: 15.81%). Format: functional. To be noted: PC-3. The procedure, abridged: as §2
The nature of assay [16]: Cell cycle arrest in human PC3 cells assessed as G2/M phase accumulation at 6 uM after 12 hrs by propidium iodide staining based flow cytometry (reference value: 15.81%). Format: functional. To be noted: PC-3. The method, boiled down:
as §2

Assay [17] in a line: Cell cycle arrest in human PC3 cells assessed as G2/M phase accumulation at 12 uM after 12 hrs by propidium iodide staining based flow cytometry (reference value: 15.81%). Format: functional. The following applies: PC-3. The procedure, abridged:
as §2

The nature of assay [18]: Cell cycle arrest in human PC3 cells assessed as G2/M phase accumulation after 48 hrs by propidium iodide staining based flow cytometry. Format: functional. To be noted: PC-3. The procedure, abridged: as §2

Where only a bound is given, the exact number is not on record here.

Consider `COc1ccc(-n2c(SCC(=O)Nc3ccc(Cl)cc3)nnc2-c2cc(OC)c(OC)c(OC)c2)cc1`, for which the IC50 was 58 µM in assay [1], above 60 µM in assay [2], 6.29 µM in assay [3] and above 60 µM in assay [4]. In addition, the inhibition in [5] turned out to be 31%. Also, the Activity in assay [6] amounted to 0.43%; in assay [7], 0.62%; in [8], 0.37%; in assay [9], 48%; in assay [10] it was 46%; in assay [11], 37.8%. Moreover, the Activity in assay [12] is 30.8%; in assay [13], 31.7%; in assay [14], 27.1%; in [15], 20.1%; in assay [16], 24.2%; in [17], 34.8%. The Activity entry in assay [18] is “Dose-dependent effect”.

The values are drawn from ChEMBL document CHEMBL3877296, “Design, synthesis, and biological evaluation of novel alkylsulfanyl-1,2,4-triazoles as cis-restricted combretastatin A-4 analogues” (Eur J Med Chem, 2017).
